Like-named read-outs stand apart in the source and are kept apart here.
Columns and labels:
NCX1.1 = NCX1.1 (Homo sapiens, UniProt P32418); assay: excised inside-out patch-clamp, recombinant forward-mode; assay type: biochemical
NCX1.3 = NCX1.3 (Homo sapiens, UniProt P32418); assay: excised inside-out patch-clamp, recombinant forward-mode; assay type: biochemical
Outline: (§1)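 Excised inside-out patches at 22 ± 1°C from tsA201 cells 24–72 h after calcium-phosphate cotransfection with human NCX1 splice-variant cDNA plus GFP. Patch held at 0 mV. Forward-mode current elicited by raising Ca2+c […]. Peak is the maximal current after activation, late current is at 1 min, total current is the AUC. Concentration-response fitted with the Hill equation. DMSO 0.1% final.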

NCX1.7 = NCX1.7 (Homo sapiens, UniProt P32418); assay: as above; assay type: biochemical
Outline: as §1

NCX1.11 = NCX1.11 (Homo sapiens, UniProt P32418, INS637ALLLNEL); assay: as above; assay type: biochemical; settings: 5 μmol/l; n = 8
Outline: as §1

NCX1.4 = NCX1.4 (Rattus norvegicus, UniProt Q01728); assay: excised inside-out patch-clamp, recombinant forward-mode; assay type: biochemical; settings: 5 μmol/l; exon B replaced with A in rat NCX1.3
[1] = tested on: β-cell L-type calcium channels; assay type: cell-based, mouse; settings: 1 μmol/l; n = 7
[2] = tested on: β-cell L-type calcium channels; assay type: cell-based, human; settings: 1 μmol/l
mouse islets [3] = assay: Fura-2 calcium imaging of mouse islets; assay type: cell-based
mouse β-cells = assay: membrane capacitance, depolarization-induced exocytosis in mouse β-cells; assay type: cell-based; settings: 1 μmol/l; train of 10 depolarizations; n = 6; control 36.04 ± 4.87
Outline: (§2)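 Islets dispersed 2 h post-isolation with 0.0025% trypsin in Ca2+-free buffer and plated on poly-D-lysine coverslips. Mouse cells cultured in medium 199, human cells in DMEM, both with 5.6 mmol/l glucose. Cells exposed to 1 μmol/l test compound for at least 5 min. Exocytosis elicited by 10 × 500-ms depolarisations (1 Hz) from −70 to 0 mV. Total is the summed capacitance increase, normalised as fF/pF. β- and α-cells identified post hoc by insulin or glucagon immunostaining.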

human β-cells = assay: membrane capacitance, depolarization-induced exocytosis in human β-cells; assay type: cell-based; settings: 1 μmol/l; train of 10 depolarizations; n = 4; control 13.01 ± 5.64
Outline: as §2

mouse α-cells = assay: membrane capacitance, depolarization-induced exocytosis in mouse α-cells; assay type: cell-based; settings: 1 μmol/l
Outline: as §2

β-cells = assay: membrane capacitance, calcium infusion experiments; assay type: cell-based; settings: 1 μmol/l; infusion of 200 nmol/l free Ca2+
Outline: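 Whole-cell capacitance in dispersed islet cells with pipette Ca2+ buffered to 200 nmol/l free with EGTA, so Ca2+ is infused directly. Recorded with or without 1 μmol/l test compound, applied for at least 5 min. β-cells identified post hoc by insulin immunostaining.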

mouse islets [4] = assay: glucose-stimulated insulin secretion, mouse islet perifusion; assay type: cell-based; settings: 1 μmol/l
Outline: (§3)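 Islets (BALB/c mouse, or human from three donors) preincubated 2 h at 37°C in low-glucose KRB (2.8 mmol/l glucose, 24 NaHCO3, 0.5% BSA, pH 7.4) ± 1 μmol/l test compound, with a solution change at 1 h. Groups of 25 islets perifused at 0.25 ml/min and 37°C: 10 min at 2.8 mmol/l, then 40 min at 11.1 mmol/l glucose. Fractions every 2 min; insulin by ELISA, as ng/ml per 25 islets or 11.1/2.8 fold change.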

human islets = assay: glucose-stimulated insulin secretion, human islet perifusion; assay type: cell-based; settings: 1 μmol/l
Outline: as §3

[5] = intraperitoneal glucose tolerance tests in mice; assay type: in vivo; settings: preliminary, data not shown
[6] = tested on: cardiac L-type calcium channel; settings: read-out: IC50s, cardiac L-type calcium channel; cited from earlier work

**Q.** Which results are given for `N=C(N)SCCc1ccc(OCc2ccc([N+](=O)[O-])cc2)cc1` [KB-R7943]?
**A.** inhibition of total FM NCX1.1 activity (NCX1.1; 5 μmol/l): failed to inhibit; IC50 (NCX1.1; read-out: IC50, inhibition of total FM NCX1.1 activity, cardiac splice variant, total current (AUC), tsA201 cells): 43 µM; inhibition of recombinant β-cell NCX1.3 FM current (NCX1.3; 1 μmol/l): ~25%; reduction in total FM NCX1.3 activity (NCX1.3; 5 μmol/l, n = 10): 69.45 ± 3.12%; IC50 (NCX1.3; read-out: IC50, FM late current NCX1.3, late current, 1 min postactivation): 2.15 ± 0.26 µM; IC50 (NCX1.3; read-out: IC50, FM peak current NCX1.3, peak current): 5.59 ± 0.28 µM; inhibition of recombinant β-cell NCX1.7 FM current (NCX1.7; 1 μmol/l): ~25%; reduction in total FM NCX1.7 activity (NCX1.7; 5 μmol/l, n = 10): 65.57 ± 3.20%; IC50 (NCX1.7; read-out: IC50, FM late current NCX1.7, late current, 1 min postactivation): 1.72 ± 0.09 µM; IC50 (NCX1.7; read-out: IC50, FM peak current NCX1.7, peak current): 4.71 ± 0.15 µM; reduction in total current, FM NCX1.11 (NCX1.11): 64.3 ± 2.92%; FM KB-R7943 sensitivity of NCX1.4 (NCX1.4): dramatically decreased FM KB-R7943 sensitivity; reduction in total Ba2+ current, mouse β-cells [1]: 32.66 ± 3.74%; reduction in total Ba2+ current, human β-cells [2]: 29.54 ± 3.18%; rate of calcium clearance after removal of the tolbutamide/KCl challenge (mouse islets [3]; 1 μmol/l): significantly slowed; increase in Ca2+c when added concurrently with tolbutamide (mouse islets [3]; 1 μmol/l KB-R7943 + 20 μmol/l tolbutamide, 2.8 mmol/l glucose, n = 9): 19.95 ± 6.92%; effect on Ca2+c levels when applied alone (mouse islets [3]; 1 μmol/l, 2.8 mmol/l glucose): failed to significantly increase; increase to the peak Ca2+c response (mouse islets [3]; 1 μmol/l, 11.1 mmol/l glucose challenge): 83.44 ± 18.27%; increase of average Ca2+c (AUC) (mouse islets [3]; 1 μmol/l, 11.1 mmol/l glucose challenge, n = 9): 79.98 ± 8.73%; effect on Ca2+c levels in the presence of KCl (mouse islets [3]; 1 μmol/l, 15 mmol/l KCl): significantly increases; change in total capacitance, mouse β-cells (mouse β-cells): 118.22 ± 33.48 fF/pF; total change in capacitance, human β-cells (human β-cells): 100.20 ± 28.82 fF/pF; depolarization-induced capacitance response, mouse α-cells (mouse α-cells): did not significantly alter; rate at which the capacitance increased, presence vs absence of KB-R7943 (β-cells): not significantly different; insulin secretion, mouse islets (mouse islets [4]; 2.8 mmol/l glucose): without effect; first- and second-phase insulin secretion, mouse islets (mouse islets [4]; 11.1 mmol/l glucose): significantly enhanced; insulin secretion, human islets (human islets; 2.8 mmol/l glucose): without effect; first- and second-phase insulin secretion, human islets (human islets; 11.1 mmol/l glucose): significantly enhanced; blood glucose in intraperitoneal glucose tolerance test [5]: only showed a trend toward KB-R7943 lowering blood glucose; IC50 [6]: 3 to 7 µM

**Q.** With `CCCCNC(=O)NS(=O)(=O)c1ccc(C)cc1` [tolbutamide, Tolbutamide] as the molecule, how does the “increase in the 340/380 nm ratio (Ca2+c)” value (mouse islets [3]; 20 μmol/l tolbutamide, 2.8 mmol/l glucose, n = 9) read?
**A.** 0.45 ± 0.04

**Q.** What about the “decrease of elevation in Ca2+c upon a second tolbutamide challenge” value (mouse islets [3]; 20 μmol/l tolbutamide, 2.8 mmol/l glucose, n = 11) of the same molecule?
**A.** 21.87 ± 4.58%
